The compounds below were run against T1, Guanine nucleotide-binding protein G(i) subunit alpha-1 (Homo sapiens, UniProt P63096) (assay: Concentration required to stimulate binding of [35S]GTP-gamma-S, with G alpha i1).
Format: functional
Summary of the method: (§1)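 His-tagged recombinant Gαi subunits were expressed in E. coli BL21/DE3 and purified by IMAC. 3 pmol of subunit, native or in lipid vesicles, was incubated 30 min at 30 °C with 0.1 μM [35S]GTPγS in 50 mM Hepes-NaOH, 1 mM EDTA, 1 mM DTT and 100 μM MgSO4. The reaction was stopped with ice-cold buffer and filtered on cellulose nitrate. EC50 came from 1×10^-7 to 1×10^-4 M (eight concentrations).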

T1 sequence (P63096 whole entry): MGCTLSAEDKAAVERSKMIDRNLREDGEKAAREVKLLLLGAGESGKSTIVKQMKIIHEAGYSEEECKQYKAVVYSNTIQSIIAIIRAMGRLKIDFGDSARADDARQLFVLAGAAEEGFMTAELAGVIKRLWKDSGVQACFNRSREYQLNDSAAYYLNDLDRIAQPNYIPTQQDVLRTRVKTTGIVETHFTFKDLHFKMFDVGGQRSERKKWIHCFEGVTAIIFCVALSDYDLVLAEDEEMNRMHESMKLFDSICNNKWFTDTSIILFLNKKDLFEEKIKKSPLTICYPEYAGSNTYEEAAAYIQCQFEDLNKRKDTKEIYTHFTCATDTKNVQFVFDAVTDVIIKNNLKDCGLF

| EC50 [µM] | Compound |
| --- | --- |
| 18.7 | CCCCCCCCCCCCCN1CCC(C2CCN(C)CC2)CC1 |
| 17.8 | CCCCCCCCCCCCCCCNCC1CCN(CCN)CC1 |
| 6.5 | CCCCCCCCCCCCCCCN1CCN(N)CC1 |
| 50.2 | CCCCCCCCCCCCCCC(=O)NC1CCNCC1 |
| 23 | CCCCCCCCCCCCCCCCC(=O)N1CCC(C2CCN(C)CC2)CC1 |
| 47.9 | CCCCCCCCCCCCNC(=O)C(N)CCCCN (configuration not stated) |
| 32.4 | CCCCCCCCCCCCCCCN1CCC(NC2CCNCC2)CC1 |
| 8.6 | CCCCCCCCCCCCCCCNC(=O)C1CCN(CCNC=O)CC1 |
| 11.8 | CCCCCCCCCCCCCCCNC1CCNCC1 |
| 15.9 | CCCCCCCCCCCCCCCNN1CCNCC1 |
| 19.1 | CCCCCCCCCCCCCCCN1CCC(C2CCNCC2)CC1 |
| 14.7 | CCCCCCCCCCCCCCC[N+]1(C)CCC(C2CCNCC2)CC1 (configuration not stated) |
| 8.6 | CCCCCCCCCCCCCCC(=O)N1CCC(C2CCNCC2)CC1 |
| 25.4 | CCCCCCCCCCCCCCCCC(=O)N1CCC(C2CCNCC2)CC1 |
| 38.5 | CCCCCCCCCCCCCCC(=O)NN1CCNCC1 |
| 22.1 | CCCCCCCCCCCCCCCN1CCC(N)CC1 |
| 25.5 | CCCCCCCCCCCCCCC(=O)N1CCC(N)CC1 |

These compounds were tested against T2, Guanine nucleotide-binding protein G(i) subunit alpha-3 (Homo sapiens, UniProt P08754) (assay: Percent stimulation of [35S]GTP-gamma-S, binding to G alpha i3 at 5E-5 M of basal for 30 minutes).
T2 sequence (P08754 whole entry): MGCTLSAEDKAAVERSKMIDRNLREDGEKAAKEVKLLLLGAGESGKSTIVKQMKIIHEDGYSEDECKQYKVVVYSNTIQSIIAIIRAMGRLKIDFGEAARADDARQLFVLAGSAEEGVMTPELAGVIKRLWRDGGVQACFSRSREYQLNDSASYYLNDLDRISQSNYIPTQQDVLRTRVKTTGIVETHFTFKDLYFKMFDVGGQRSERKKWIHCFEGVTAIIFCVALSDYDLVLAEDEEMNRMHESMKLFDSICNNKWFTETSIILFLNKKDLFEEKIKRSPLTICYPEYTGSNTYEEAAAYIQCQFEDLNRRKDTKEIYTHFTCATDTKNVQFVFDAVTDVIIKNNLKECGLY
Format: functional
Summary of the method: (§2)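 Recombinant His-tagged Gαi subunit (3 pmol, native or in lipid vesicles) was incubated with compound at 5×10^-5 M and 0.1 μM [35S]GTPγS, 30 min at 30 °C, in 50 mM Hepes-NaOH, 1 mM EDTA, 1 mM DTT, 100 μM MgSO4. Filter-bound GTPγS after ice-cold stop and cellulose-nitrate filtration is expressed as percent of basal.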

| Stimulation [%] | Compound |
| --- | --- |
| 435 | CCCCCCCCCCCCCN1CCC(C2CCN(C)CC2)CC1 |
| 815 | CCCCCCCCCCCCCCCNCC1CCN(CCN)CC1 |
| 2820 | CCCCCCCCCCCCCCCN1CCN(N)CC1 |
| 1290 | CCCCCCCCCCCCCCC(=O)NC1CCNCC1 |
| 181 | CCCCCCCCCCCCCCCCC(=O)N1CCC(C2CCN(C)CC2)CC1 |
| 1030 | CCCCCCCCCCCCNC(=O)C(N)CCCCN (configuration not stated) |
| 2280 | CCCCCCCCCCCCCCCN1CCC(NC2CCNCC2)CC1 |
| 3240 | CCCCCCCCCCCCCCCNC(=O)C1CCN(CCNC=O)CC1 |
| 3440 | CCCCCCCCCCCCCCCNC1CCNCC1 |
| 1640 | CCCCCCCCCCCCCCCN1CCC(C2CCNCC2)CC1 |
| 1630 | CCCCCCCCCCCCCCC[N+]1(C)CCC(C2CCNCC2)CC1 (configuration not stated) |
| 1560 | CCCCCCCCCCCCCCC(=O)N1CCC(C2CCNCC2)CC1 |
| 424 | CCCCCCCCCCCCCCCCC(=O)N1CCC(C2CCNCC2)CC1 |
| 3690 | CCCCCCCCCCCCCCC(=O)NN1CCNCC1 |
| 3780 | CCCCCCCCCCCCCCCN1CCC(N)CC1 |
| 1070 | CCCCCCCCCCCCCCC(=O)N1CCC(N)CC1 |

Each compound was assayed against T3, Guanine nucleotide-binding protein G(o) subunit alpha (Homo sapiens, UniProt P09471) (assay: Concentration required to stimulate binding of [35S]GTP-gamma-S, with G alpha o1).
Format: functional
Summary of the method: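 Gαo: His-tagged recombinant subunit from E. coli BL21/DE3, IMAC-purified. 3 pmol, native or vesicle-reconstituted, incubated 30 min at 20 °C with 0.1 μM [35S]GTPγS in Hepes-NaOH/EDTA/DTT/100 μM MgSO4 mix. The reaction was stopped with ice-cold Tris/MgCl2/NaCl buffer, filtered on cellulose nitrate and washed. EC50 was derived from eight concentrations spanning 1×10^-7 to 1×10^-4 M.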
Target sequence in this assay (P09471 whole entry): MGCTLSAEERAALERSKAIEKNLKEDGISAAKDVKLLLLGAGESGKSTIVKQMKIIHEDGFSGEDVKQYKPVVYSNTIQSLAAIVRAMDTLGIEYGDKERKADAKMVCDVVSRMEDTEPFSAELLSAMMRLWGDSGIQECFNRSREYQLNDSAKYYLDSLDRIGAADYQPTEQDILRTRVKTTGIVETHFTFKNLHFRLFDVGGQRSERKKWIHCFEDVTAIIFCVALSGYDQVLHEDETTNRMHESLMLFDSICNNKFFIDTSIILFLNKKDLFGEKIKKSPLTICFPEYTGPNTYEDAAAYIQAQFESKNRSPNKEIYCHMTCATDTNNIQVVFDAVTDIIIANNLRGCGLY

| EC50 [µM] | Compound |
| --- | --- |
| 19.3 | CCCCCCCCCCCCCN1CCC(C2CCN(C)CC2)CC1 |
| 24.3 | CCCCCCCCCCCCCCCNCC1CCN(CCN)CC1 |
| 3.7 | CCCCCCCCCCCCCCCN1CCN(N)CC1 |
| 22.7 | CCCCCCCCCCCCCCC(=O)NC1CCNCC1 |
| 21.4 | CCCCCCCCCCCCCCCCC(=O)N1CCC(C2CCN(C)CC2)CC1 |
| 28.8 | CCCCCCCCCCCCNC(=O)C(N)CCCCN (configuration not stated) |
| 13.5 | CCCCCCCCCCCCCCCN1CCC(NC2CCNCC2)CC1 |
| 5.5 | CCCCCCCCCCCCCCCNC(=O)C1CCN(CCNC=O)CC1 |
| 13.3 | CCCCCCCCCCCCCCCNC1CCNCC1 |
| 6.1 | CCCCCCCCCCCCCCCNN1CCNCC1 |
| 6.2 | CCCCCCCCCCCCCCCN1CCC(C2CCNCC2)CC1 |
| 10.1 | CCCCCCCCCCCCCCC[N+]1(C)CCC(C2CCNCC2)CC1 (configuration not stated) |
| 5.6 | CCCCCCCCCCCCCCC(=O)N1CCC(C2CCNCC2)CC1 |
| 22.6 | CCCCCCCCCCCCCCCCC(=O)N1CCC(C2CCNCC2)CC1 |
| 23.4 | CCCCCCCCCCCCCCC(=O)NN1CCNCC1 |
| 23 | CCCCCCCCCCCCCCCN1CCC(N)CC1 |
| 25.8 | CCCCCCCCCCCCCCC(=O)N1CCC(N)CC1 |

Each compound was assayed against T2, Guanine nucleotide-binding protein G(i) subunit alpha-3 (assay: Percent stimulation of [35S]GTP-gamma-S, binding to G alpha i3 at 3E-5 M of basal for 30 minutes).
Format: functional

| Stimulation [%] | Compound |
| --- | --- |
| 5720 | CCCCCCCCCCCCCCCNN1CCNCC1 |

Each compound was assayed against T2, Guanine nucleotide-binding protein G(i) subunit alpha-3 (assay: Concentration required to stimulate binding of [35S]GTP-gamma-S, with G alpha i3).
Format: functional
Summary of the method: as §1

| EC50 [µM] | Compound |
| --- | --- |
| 18.9 | CCCCCCCCCCCCCN1CCC(C2CCN(C)CC2)CC1 |
| 23 | CCCCCCCCCCCCCCCNCC1CCN(CCN)CC1 |
| 6.5 | CCCCCCCCCCCCCCCN1CCN(N)CC1 |
| 34.3 | CCCCCCCCCCCCCCC(=O)NC1CCNCC1 |
| 23.3 | CCCCCCCCCCCCCCCCC(=O)N1CCC(C2CCN(C)CC2)CC1 |
| 43.9 | CCCCCCCCCCCCNC(=O)C(N)CCCCN (configuration not stated) |
| 14.4 | CCCCCCCCCCCCCCCN1CCC(NC2CCNCC2)CC1 |
| 9.3 | CCCCCCCCCCCCCCCNC(=O)C1CCN(CCNC=O)CC1 |
| 11.2 | CCCCCCCCCCCCCCCNC1CCNCC1 |
| 19 | CCCCCCCCCCCCCCCNN1CCNCC1 |
| 18.7 | CCCCCCCCCCCCCCCN1CCC(C2CCNCC2)CC1 |
| 16 | CCCCCCCCCCCCCCC[N+]1(C)CCC(C2CCNCC2)CC1 (configuration not stated) |
| 9.3 | CCCCCCCCCCCCCCC(=O)N1CCC(C2CCNCC2)CC1 |
| 24.4 | CCCCCCCCCCCCCCCCC(=O)N1CCC(C2CCNCC2)CC1 |
| 24.9 | CCCCCCCCCCCCCCC(=O)NN1CCNCC1 |
| 27.6 | CCCCCCCCCCCCCCCN1CCC(N)CC1 |
| 25.1 | CCCCCCCCCCCCCCC(=O)N1CCC(N)CC1 |

Each compound was assayed against T3, Guanine nucleotide-binding protein G(o) subunit alpha (assay: Percent stimulation of [35S]GTP-gamma-S, binding to G alpha o1 at 5E-5 M of basal for 30 minutes).
Format: functional
Summary of the method: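 With Gαo (3 pmol recombinant His-tagged subunit, native or vesicle-reconstituted), binding of 0.1 μM [35S]GTPγS was measured during 30 min at 20 °C with compound at 5×10^-5 M, in Hepes-NaOH buffer with EDTA, DTT and 100 μM MgSO4. Samples were filtered on cellulose nitrate, and the value is percent of basal binding.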
Target sequence in this assay (P09471 2-354 limits assumed): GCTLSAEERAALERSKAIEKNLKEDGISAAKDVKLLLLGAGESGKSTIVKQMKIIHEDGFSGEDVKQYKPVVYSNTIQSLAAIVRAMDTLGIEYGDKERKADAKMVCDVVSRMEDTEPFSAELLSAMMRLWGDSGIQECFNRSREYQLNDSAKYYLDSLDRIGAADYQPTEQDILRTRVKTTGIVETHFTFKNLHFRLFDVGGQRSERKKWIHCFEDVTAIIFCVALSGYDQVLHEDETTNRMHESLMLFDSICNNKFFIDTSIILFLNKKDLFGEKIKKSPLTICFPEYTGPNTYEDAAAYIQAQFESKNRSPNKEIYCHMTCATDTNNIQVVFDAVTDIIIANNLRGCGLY

| Stimulation [%] | Compound |
| --- | --- |
| 420 | CCCCCCCCCCCCCN1CCC(C2CCN(C)CC2)CC1 |
| 942 | CCCCCCCCCCCCCCCNCC1CCN(CCN)CC1 |
| 2870 | CCCCCCCCCCCCCCCN1CCN(N)CC1 |
| 1370 | CCCCCCCCCCCCCCC(=O)NC1CCNCC1 |
| 472 | CCCCCCCCCCCCCCCCC(=O)N1CCC(C2CCN(C)CC2)CC1 |
| 2510 | CCCCCCCCCCCCNC(=O)C(N)CCCCN (configuration not stated) |
| 3040 | CCCCCCCCCCCCCCCN1CCC(NC2CCNCC2)CC1 |
| 3600 | CCCCCCCCCCCCCCCNC(=O)C1CCN(CCNC=O)CC1 |
| 3830 | CCCCCCCCCCCCCCCNC1CCNCC1 |
| 5580 | CCCCCCCCCCCCCCCNN1CCNCC1 |
| 1810 | CCCCCCCCCCCCCCCN1CCC(C2CCNCC2)CC1 |
| 2090 | CCCCCCCCCCCCCCC[N+]1(C)CCC(C2CCNCC2)CC1 (configuration not stated) |
| 2390 | CCCCCCCCCCCCCCC(=O)N1CCC(C2CCNCC2)CC1 |
| 920 | CCCCCCCCCCCCCCCCC(=O)N1CCC(C2CCNCC2)CC1 |
| 4640 | CCCCCCCCCCCCCCC(=O)NN1CCNCC1 |
| 6890 | CCCCCCCCCCCCCCCN1CCC(N)CC1 |
| 1280 | CCCCCCCCCCCCCCC(=O)N1CCC(N)CC1 |

The compounds below were run against T1, Guanine nucleotide-binding protein G(i) subunit alpha-1 (assay: Percent stimulation of [35S]GTP-gamma-S, binding to G alpha i1 at 5E-5 M of basal for 30 minutes).
Format: functional
Summary of the method: as §2

| Stimulation [%] | Compound |
| --- | --- |
| 704 | CCCCCCCCCCCCCN1CCC(C2CCN(C)CC2)CC1 |
| 825 | CCCCCCCCCCCCCCCNCC1CCN(CCN)CC1 |
| 2330 | CCCCCCCCCCCCCCCN1CCN(N)CC1 |
| 1270 | CCCCCCCCCCCCCCC(=O)NC1CCNCC1 |
| 232 | CCCCCCCCCCCCCCCCC(=O)N1CCC(C2CCN(C)CC2)CC1 |
| 900 | CCCCCCCCCCCCNC(=O)C(N)CCCCN (configuration not stated) |
| 1540 | CCCCCCCCCCCCCCCN1CCC(NC2CCNCC2)CC1 |
| 3290 | CCCCCCCCCCCCCCCNC(=O)C1CCN(CCNC=O)CC1 |
| 3370 | CCCCCCCCCCCCCCCNC1CCNCC1 |
| 5060 | CCCCCCCCCCCCCCCNN1CCNCC1 |
| 1510 | CCCCCCCCCCCCCCCN1CCC(C2CCNCC2)CC1 |
| 1580 | CCCCCCCCCCCCCCC[N+]1(C)CCC(C2CCNCC2)CC1 (configuration not stated) |
| 1540 | CCCCCCCCCCCCCCC(=O)N1CCC(C2CCNCC2)CC1 |
| 612 | CCCCCCCCCCCCCCCCC(=O)N1CCC(C2CCNCC2)CC1 |
| 2320 | CCCCCCCCCCCCCCC(=O)NN1CCNCC1 |
| 3350 | CCCCCCCCCCCCCCCN1CCC(N)CC1 |
| 1050 | CCCCCCCCCCCCCCC(=O)N1CCC(N)CC1 |

Source: ChEMBL document CHEMBL1140445, “Design, synthesis, and preliminary pharmacological evaluation of a set of small molecules that directly activate gi proteins” (J Med Chem, 2005)
